PLCg1 inh: inhibitors of human phospholipase C gamma1. P19174. purified PLC-gamma1, fluorogenic substrate, fluorescence. inhibition, % at 12.2 µM. 0.84% of 370,000 active; in the data active means inhibition above about 9.5%
ADAM10 inh: ADAM10 inhibition, QFRET primary screen. recombinant ADAM10, EDANS/DABCYL FRET peptide cleavage, 3 h. O14672. inhibition, % at 7 µM. AID 720582. 0.62% of 370,000 active;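 active means inhibition above a per-campaign cutoff equal to the mean of compounds falling between control-based bounds plus 3 SD, cut at about 20% in these data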;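 further: 0% = DMSO wells while the 100% control is not disclosed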
Tb MetRS inh: blocks T. brucei methionyl-tRNA synthetase activity | purified T. brucei MetRS, ATP depletion, Kinase-Glo luminescence | AID 624268 | 0.4% of 360,000 active | inhibition, % at 11.9 µM;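 active means inhibition above a per-plate cutoff of the control wells' mean inhibition plus 3 SD, cut at about 5.5% in these data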;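 further: 0% = DMSO wells median and 100% = median of wells with control inhibitor compound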
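System: purified T. brucei MetRS enzyme / Detection: Kinase-Glo luciferase luminescence reporting remaining unconsumed ATP / Medium: HEPES buffer with MgCl2, KCl, DTT, spermine, BSA, pyrophosphatase / Replication: singlicate, one well per compound / Evaluation: percent inhibition relative to median high and low control wells / Schedule: 2 h aminoacylation at 25 °C after 15 min preincubation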
ADAM17 inh: ADAM17 inhibition, QFRET primary screen; recombinant ADAM17, EDANS/DABCYL FRET peptide cleavage; inhibition, % at 6.95 µM; 0.83% of 370,000 active; AID 720648;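 active means inhibition above the mean of compounds lying between control limits plus 3 SD, set per campaign, cut at about 8.5% in these data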;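 further: 0% = DMSO-only wells as the low control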
PLCb3 inh: inhibitors of human phospholipase C beta3; 0.18% of 370,000 active; Purified PLC-beta3, fluorogenic substrate, fluorescence; Q01970; inhibition, % at 12.2 µM; in the data active means inhibition above about 11%;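 further: 0% = median of compound wells on plate and 100% = full blocker control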
Target sequence (Q01970 whole entry, looked up): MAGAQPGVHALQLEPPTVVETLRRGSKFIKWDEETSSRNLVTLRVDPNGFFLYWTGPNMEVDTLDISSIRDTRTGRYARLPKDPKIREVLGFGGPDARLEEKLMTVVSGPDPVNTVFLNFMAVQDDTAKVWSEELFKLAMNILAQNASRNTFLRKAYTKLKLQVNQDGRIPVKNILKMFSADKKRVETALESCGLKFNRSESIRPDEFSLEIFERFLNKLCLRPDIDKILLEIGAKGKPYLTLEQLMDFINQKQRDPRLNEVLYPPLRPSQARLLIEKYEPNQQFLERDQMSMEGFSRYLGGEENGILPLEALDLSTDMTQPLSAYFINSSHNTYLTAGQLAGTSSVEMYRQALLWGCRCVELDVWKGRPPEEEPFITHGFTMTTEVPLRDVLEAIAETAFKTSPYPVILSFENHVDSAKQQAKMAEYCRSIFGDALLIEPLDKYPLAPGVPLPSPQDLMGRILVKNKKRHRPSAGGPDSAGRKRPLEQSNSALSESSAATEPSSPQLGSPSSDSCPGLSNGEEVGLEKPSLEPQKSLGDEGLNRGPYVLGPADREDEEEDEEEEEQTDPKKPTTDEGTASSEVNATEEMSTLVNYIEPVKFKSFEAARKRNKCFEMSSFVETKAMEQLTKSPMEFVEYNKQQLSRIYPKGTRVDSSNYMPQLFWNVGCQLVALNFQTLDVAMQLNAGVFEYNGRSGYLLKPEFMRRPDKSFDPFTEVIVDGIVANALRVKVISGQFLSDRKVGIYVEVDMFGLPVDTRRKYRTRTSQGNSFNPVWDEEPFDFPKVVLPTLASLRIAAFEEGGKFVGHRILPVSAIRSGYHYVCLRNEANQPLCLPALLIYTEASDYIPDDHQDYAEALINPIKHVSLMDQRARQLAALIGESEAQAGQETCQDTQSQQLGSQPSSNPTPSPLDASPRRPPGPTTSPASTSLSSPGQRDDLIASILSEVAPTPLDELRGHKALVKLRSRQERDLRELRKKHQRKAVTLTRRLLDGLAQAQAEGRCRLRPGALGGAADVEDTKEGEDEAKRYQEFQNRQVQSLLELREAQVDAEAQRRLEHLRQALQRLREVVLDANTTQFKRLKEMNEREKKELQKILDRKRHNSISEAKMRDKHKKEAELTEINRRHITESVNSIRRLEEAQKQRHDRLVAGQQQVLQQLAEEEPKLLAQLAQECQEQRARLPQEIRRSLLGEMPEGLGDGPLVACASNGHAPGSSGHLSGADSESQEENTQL
ADAM10 counter: ADAM10 inhibition, counter-screen for ADAM17 exosite hits | shares compounds with ADAM17 inh | recombinant ADAM10, EDANS/DABCYL FRET peptide cleavage, 3 h | inhibition, % at 6.95 µM | 47% of 2,900 active | AID 743256;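 active means mean inhibition over the triplicate runs exceeds the activity threshold set in the earlier primary screen, cut at about 20% in these data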;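 further: 0% = DMSO wells and 100% = marimastat wells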
ADAM17 confirm: human ADAM17 inhibition, confirmation. shares compounds with ADAM17 inh. 65% of 2,900 active. recombinant ADAM17, EDANS/DABCYL QFRET peptide cleavage. AID 743257. inhibition, % at 6.95 µM;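 active means mean inhibition across replicates above the hit cutoff set in the primary screen, cut at about 8.5% in these data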;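 further: 0% = DMSO wells and 100% = marimastat wells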
Active calls of the source: *; . = no result given. The list is not random: actives were taken first. Their share in the collection is about 2.3%.

SMILES	PLCg1 inh	ADAM10 inh	Tb MetRS inh	ADAM17 inh	PLCb3 inh	ADAM10 counter	ADAM17 confirm
Cc1ccc(Cn2c(C(CO)Nc3nc(-c4ccc(Cl)c([N+](=O)[O-])c4)cs3)nc3ccccc32)cc1 (stereo unspecified)	5	20	0	17*	6	16	9.7*
Cc1ccc(NC(=O)c2ncn(CCCNCC(C)c3ccccc3)n2)cc1C (stereo unspecified)	0	-4	-1	-3	1	.	.
CCOC(=O)/C(=N/Nc1ccccc1)c1csc(Nc2ccccc2)n1	-25	1	0	11*	-27	10	8
Cc1ccc(S(=O)(=O)NC[C@H]2CN(S(=O)(=O)c3ccc(C)cc3)[C@@H](Cc3ccccc3)CO2)cc1	0	13	.	6	-1	.	.
Cc1ccc(C(=O)NCCNc2ccc([N+](=O)[O-])cc2C(F)(F)F)cc1	4	14	0	8.8*	-36	20*	12*
CCOC(=O)N1CCN(C(=O)C[C@H]2C[C@@]3(C(=O)OC)C(=C[C@H](C(C)C)O[C@@H]3C3CC3)N(Cc3ccc(Cl)cc3Cl)C2=O)CC1	7	6	.	9.2*	0	18	12*
CCc1ccc(C(O)c2ncc(-c3cccc(C(F)(F)F)c3)[nH]2)cc1 (stereo unspecified)	5	9	0	11*	1	21*	11*
COc1ccc(-c2cc(-c3n[nH]c(=S)n3-c3cc(OC)ccc3OC)[nH]n2)cc1	4	16	-1	9.5*	5	23*	13*
COC(=O)c1ccc2c(=O)n(CCN3CCOCC3)c(SCC(=O)NCc3ccccc3)nc2c1	-7	-3	0	-8	-12	.	.
O=C(CSCC(=O)N1CCOCC1)Nc1nc(-c2ccccc2)cs1	3	1	0	-4	-9	.	.
CC(C)Oc1cc(NC(=O)CS(=O)CC(=O)Nc2cccc(C(F)(F)F)c2)c(Cl)cc1Cl (stereo unspecified)	-1	18	-1	9.2*	-1	31*	16*
COc1cccc(CN(C)C(=O)c2ccc(OCC(=O)Nc3cccc(C(F)(F)F)c3)c(OC)c2)c1	-2	16	-1	8.8*	-2	26*	15*
COc1cccc(NC(=S)N/N=C2/CCCCc3ccccc32)c1	2	8	-1	9.2*	-3	8	5
O=C(NCc1ccncc1)C1COc2ccccc2O1 (stereo unspecified)	1	3	-1	-4	-1	.	.
Cc1cc(C)c(S(=O)(=O)Nc2ccc3c4c(cccc24)CC3)c(C)c1	-1	14	0	9.3*	-8	17	12*
CC(C)Cc1nnc(NC(=O)CCC(=O)N2CCCCC2)s1	2	1	0	2	-2	.	.
COc1ccc(-c2coc3c(C(=O)Nc4cccnc4)cccc23)c(C)c1	-4	2	-1	1	-5	.	.
CCOc1cc(CNCCO)cc(Br)c1OCc1ccc(Cl)cc1	6	14	-1	12*	6	4	4
Cc1sc2nc(SCC(=O)OC(C)C)n(C)c(=O)c2c1C	8	-5	0	15*	-1	-6	-1
CCOc1ccc(S(=O)(=O)n2cc(-c3ccc(F)cc3)c(N)n2)cc1	1	12	0	2	1	.	.
CCCOc1ccccc1Cn1c(=O)oc2ccc(C)cc21	-1	1	0	-2	0	.	.
CCCC(=O)NC(c1ccccc1OC)c1ccc2cccnc2c1O (stereo unspecified)	.	.	-1	.	.	.	.
COc1ccccc1NS(=O)(=O)c1ccc(C)c(NC(=O)c2ccc(S(=O)(=O)N3CCCCCC3)cc2)c1	1	19	0	12*	1	36*	18*
O=C1NC2(CCCC2)N=C1c1ccc(Cl)cc1	3	15	-1	9.6*	4	12	5
CC(=O)N1CCCC(c2cc(C(=O)Nc3ccccc3)no2)C1 (stereo unspecified)	7	2	-1	2	2	.	.
SMILES	PLCg1 inh	ADAM10 inh	Tb MetRS inh	ADAM17 inh	PLCb3 inh	ADAM10 counter	ADAM17 confirm
C#Cc1ccc([C@H]2C=C(C(=O)N3CCN(Cc4ccccc4)CC3)O[C@@H](OCC)[C@@H]2CCCO)cc1	0	0	0	-4	-3	.	.
Cc1cc(Cl)ccc1OCc1n[nH]c(=S)n1C1CCCCC1	-1	9	0	9.3*	-4	30*	11*
CC(C)C[C@H](NC(=O)N1CCOCC1)C(=O)N1CCC[C@H]1C(=O)NCc1ccccc1	-1	-13	.	-1	2	.	.
CN(C)c1ccc(P(=O)(Nc2ccccc2)N2CCOCC2)c(NC(=O)c2cccs2)c1 (stereo unspecified)	-3	-10	0	0	3	.	.
Cc1ccc(S(=O)(=O)N2C[C@H]3C(=O)C[C@@H](c4ccccc4F)N(S(=O)(=O)c4ccc(C)cc4)[C@H]3C[C@H]2c2ccccc2)cc1	2	-1	-2	10*	1	14	6
CC(C)NC(=O)N(C)C[C@@H]1Oc2c(NC(=O)C3CCOCC3)cccc2C(=O)N([C@@H](C)CO)C[C@H]1C	3	-2	0	-1	6	.	.
COC(=O)[C@H](CC(C)C)N(CCc1cn(Cc2ccccc2)nn1)S(=O)(=O)c1ccccc1Br	2	14	.	8.7*	2	17	12*
O=C(NC1(C(F)(F)F)N=C2SCCN2C1=O)c1ccccc1 (stereo unspecified)	6	2	-1	0	3	.	.
CCSc1nnc(NC(=O)CCc2ccc(OC)cc2)s1	6	16	-1	9.1*	7	4	3
CC(C)n1cc(NC(=O)C2CC(c3cccc(Br)c3)=NO2)cn1 (stereo unspecified)	0	13	-1	9.0*	-10	-5	-3
Cc1ccc(NC2=C/C(=N/S(=O)(=O)c3cccs3)c3ccccc3C2=O)cc1C	5	2	-1	2	4	.	.
OC(c1ccc2ccccc2c1)c1ncc(-c2ccc(C(F)(F)F)cc2)[nH]1 (stereo unspecified)	0	10	0	10*	-5	42*	23*
CCN(CC)S(=O)(=O)c1cccc(NC(=O)CCSc2ccc(Cl)cc2)c1	-2	10	0	9.2*	-4	37*	17*
CCc1nccn1CCC(=O)NC1CCCc2c1cnn2-c1ccc(F)cc1F (stereo unspecified)	-1	-3	0	-3	-11	.	.

Screening results (PubChem)
